Test results as given in ChEMBL document CHEMBL3244382, “Structural requirements for antileukemic activity among the naturally occurring and semisynthetic maytansinoids” (J Med Chem, 1978).
In brackets after ≈: the same amount, converted by molar mass. Activity calls are given as the source filed them.

Legend:
[1] = system: Paracentrotus lividus; test: Antimitotic activity against sea urchin eggs assessed as drug level causing inhibition of mitosis; format: functional; settings: Egg
[2] = system: Mus musculus; test: Toxicity in PS mouse allografted with mouse P388 cells assessed as change in body weight at 3.1 ug/kg relative to control; format: organism-based; settings: in vivo, 0.0031 mg/kg
Procedure, shortened: (§1)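 P388 (PS) leukemia in mice, 6 mice per dose group. Weight change is the difference in grams between treated and control animals. Survivors are recorded on toxicity day, normally 4 days after the first injection.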

[3] = system: Mus musculus; test: Toxicity in PS mouse allografted with mouse P388 cells assessed as change in body weight at 100 ug/kg relative to control; format: organism-based; settings: in vivo, 0.1 mg/kg; procedure, shortened: as §1
[4] = system: Mus musculus; test: Toxicity in PS mouse allografted with mouse P388 cells assessed as survival at 12.5 ug/kg after 4 days; format: organism-based; settings: in vivo, 0.0125 mg/kg, 96 h
Procedure, shortened: (§2)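 PS (P388) leukemic mice, six started per dose group. Toxicity scored as survivors on the toxicity day over the number of mice started. The toxicity day is normally 4 days after the first injection.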

[5] = system: Mus musculus; test: Toxicity in PS mouse allografted with mouse P388 cells assessed as change in body weight at 200 ug/kg relative to control; format: organism-based; settings: in vivo, 0.2 mg/kg; procedure, shortened: as §1
[6] = system: Mus musculus; test: Toxicity in PS mouse allografted with mouse P388 cells assessed as change in body weight at 1.8 ug/kg relative to control; format: organism-based; settings: in vivo, 0.0018 mg/kg; procedure, shortened: as §1
[7] = system: P388; test: Antitumor activity against mouse P388 cells allografted in PS mouse assessed as median survival time at 1.8 ug/kg relative to control; format: functional
Procedure, shortened: (§3)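 P388 leukemia (PS) in mice, six mice started per dose group. Read-out is T/C: median survival time of the treated group divided by that of the untreated control group, expressed as a percent. The NIH protocol counts a compound as active when T/C > 125%.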

[8] = system: P388; test: Antitumor activity against mouse P388 cells allografted in PS mouse assessed as median survival time at 200 ug/kg relative to control; format: functional; procedure, shortened: as §3
[9] = system: Mus musculus; test: Toxicity in PS mouse allografted with mouse P388 cells assessed as survival at 6.2 ug/kg after 4 days; format: organism-based; settings: in vivo, 0.0062 mg/kg, 96 h; procedure, shortened: as §2
[10] = system: Mus musculus; test: Toxicity in PS mouse allografted with mouse P388 cells assessed as survival at 100 ug/kg after 4 days; format: organism-based; settings: in vivo, 0.1 mg/kg, 96 h; procedure, shortened: as §2
[11] = system: Mus musculus; test: Toxicity in PS mouse allografted with mouse P388 cells assessed as change in body weight at 25 ug/kg relative to control; format: organism-based; settings: in vivo, 0.025 mg/kg; procedure, shortened: as §1
[12] = system: P388; test: Antitumor activity against mouse P388 cells allografted in PS mouse assessed as median survival time at 25 ug/kg relative to control; format: functional; procedure, shortened: as §3
[13] = system: Mus musculus; test: Toxicity in PS mouse allografted with mouse P388 cells assessed as change in body weight at 6.2 ug/kg relative to control; format: organism-based; settings: in vivo, 0.0062 mg/kg; procedure, shortened: as §1
[14] = system: P388; test: Antitumor activity against mouse P388 cells allografted in PS mouse assessed as median survival time at 12.5 ug/kg relative to control; format: functional; procedure, shortened: as §3
[15] = system: Mus musculus; test: Toxicity in PS mouse allografted with mouse P388 cells assessed as survival at 3.1 ug/kg after 4 days; format: organism-based; settings: in vivo, 0.0031 mg/kg, 96 h; procedure, shortened: as §2
[16] = system: Mus musculus; test: Toxicity in PS mouse allografted with mouse P388 cells assessed as change in body weight at 50 ug/kg relative to control; format: organism-based; settings: in vivo, 0.05 mg/kg; procedure, shortened: as §1
[17] = system: Mus musculus; test: Toxicity in PS mouse allografted with mouse P388 cells assessed as survival at 0.9 ug/kg after 4 days; format: organism-based; settings: in vivo, 0.0009 mg/kg, 96 h; procedure, shortened: as §2
[18] = system: P388; test: Antitumor activity against mouse P388 cells allografted in PS mouse assessed as median survival time at 3.1 ug/kg relative to control; format: functional; procedure, shortened: as §3
[19] = system: P388; test: Antitumor activity against mouse P388 cells allografted in PS mouse assessed as median survival time at 6.2 ug/kg relative to control; format: functional; procedure, shortened: as §3
[20] = system: KB; test: Cytotoxicity against human KB cells; format: functional; settings: read-out: ED50 (the source's name)
[21] = system: P388; test: Antitumor activity against mouse P388 cells allografted in PS mouse assessed as median survival time at 50 ug/kg relative to control; format: functional; procedure, shortened: as §3
[22] = target: Tubulin (Homo sapiens) (UniProt P68371+Q9H4B7+P0DPH7+P68366+Q13509+Q71U36+P04350+Q3ZCM7+P07437+P68363+Q9BQE3+Q6PEY2+Q13885+Q9BVA1+Q9BUF5); test: Inhibition of brain tubulin polymerization (unknown origin) at 37 degC by spectrophotometry
[23] = system: Mus musculus; test: Toxicity in PS mouse allografted with mouse P388 cells assessed as survival at 200 ug/kg after 4 days; format: organism-based; settings: in vivo, 0.2 mg/kg, 96 h; procedure, shortened: as §2
[24] = system: Mus musculus; test: Toxicity in PS mouse allografted with mouse P388 cells assessed as survival at 1.8 ug/kg after 4 days; format: organism-based; settings: in vivo, 0.0018 mg/kg, 96 h; procedure, shortened: as §2
[25] = system: Mus musculus; test: Toxicity in PS mouse allografted with mouse P388 cells assessed as change in body weight at 12.5 ug/kg relative to control; format: organism-based; settings: in vivo, 0.0125 mg/kg; procedure, shortened: as §1
[26] = system: P388; test: Antitumor activity against mouse P388 cells allografted in PS mouse assessed as median survival time at 0.9 ug/kg relative to control; format: functional; procedure, shortened: as §3
[27] = system: Mus musculus; test: Toxicity in PS mouse allografted with mouse P388 cells assessed as survival at 50 ug/kg after 4 days; format: organism-based; settings: in vivo, 0.05 mg/kg, 96 h; procedure, shortened: as §2
[28] = system: Mus musculus; test: Toxicity in PS mouse allografted with mouse P388 cells assessed as survival at 25 ug/kg after 4 days; format: organism-based; settings: in vivo, 0.025 mg/kg, 96 h; procedure, shortened: as §2
[29] = system: Mus musculus; test: Toxicity in PS mouse allografted with mouse P388 cells assessed as change in body weight at 0.9 ug/kg relative to control; format: organism-based; settings: in vivo, 0.0009 mg/kg; procedure, shortened: as §1
[30] = system: P388; test: Antitumor activity against mouse P388 cells allografted in PS mouse assessed as median survival time at 100 ug/kg relative to control; format: functional; procedure, shortened: as §3
[31] = system: Mus musculus; test: Toxicity in PS mouse allografted with mouse P388 cells assessed as change in body weight at 1.5 ug/kg relative to control; format: organism-based; settings: in vivo, 0.0015 mg/kg
Procedure, shortened: (§4)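 PS (P388 leukemia) mice, six per dose group. Toxicity read as the difference in grams between the weights of treated and control animals.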

[32] = system: Mus musculus; test: Toxicity in PS mouse allografted with mouse P388 cells assessed as survival at 1.5 ug/kg after 4 days; format: organism-based; settings: in vivo, 0.0015 mg/kg, 96 h; procedure, shortened: as §2
[33] = system: P388; test: Antitumor activity against mouse P388 cells allografted in PS mouse assessed as median survival time at 1.5 ug/kg relative to control; format: functional; procedure, shortened: as §3
[34] = system: Mus musculus; test: Toxicity in PS mouse allografted with mouse P388 cells assessed as change in body weight at 0.8 ug/kg relative to control; format: organism-based; settings: in vivo, 0.0008 mg/kg; procedure, shortened: as §4
[35] = system: Mus musculus; test: Toxicity in PS mouse allografted with mouse P388 cells assessed as survival at 0.8 ug/kg after 4 days; format: organism-based; settings: in vivo, 0.0008 mg/kg, 96 h; procedure, shortened: as §2
[36] = system: P388; test: Antitumor activity against mouse P388 cells allografted in PS mouse assessed as median survival time at 0.8 ug/kg relative to control; format: functional; procedure, shortened: as §3
[37] = system: Mus musculus; test: Toxicity in PS mouse allografted with mouse P388 cells assessed as survival at 1.6 ug/kg after 4 days; format: organism-based; settings: in vivo, 0.0016 mg/kg, 96 h; procedure, shortened: as §2

| SMILES | Activity [1] | Activity [2] | Activity [3] | Activity [4] | Activity [5] | T/C [8] | Activity [9] | Activity [10] | Activity [11] | T/C [12] | Activity [13] | T/C [14] | Activity [15] | Activity [16] | T/C [18] | T/C [19] | EC50 [20] | T/C [21] | inhibition [22] | Activity [23] | other results |
| --- | --- | --- | --- | --- | --- | --- | --- | --- | --- | --- | --- | --- | --- | --- | --- | --- | --- | --- | --- | --- | --- |
| COc1cc2cc(c1Cl)N(C)C(=O)C[C@H](OC(=O)CBr)[C@]1(C)O[C@H]1[C@H](C)[C@@H]1C[C@@](O)(NC(=O)O1)[C@H](OC)/C=C/C=C(\C)C2 | 1 ×10⁻⁸ mol/L | -0.2 g | -1.3 g | Non-toxic | -2.5 g | < 80% | Non-toxic | Non-toxic | -0.5 g | 162% | 0.2 g | 153% | Non-toxic | -0.3 g | 130% | 146% | 0.44 ng/mL (≈ 0.641 nM) | 189% | Active | Toxic | Activity [6]: -0.6 g; T/C [7]: 131%; Activity [17]: Non-toxic; Activity [24]: Non-toxic; Activity [25]: -0.3 g; T/C [26]: 129%; Activity [27]: Non-toxic; Activity [28]: Non-toxic; Activity [29]: -0.4 g; T/C [30]: 232% |
| COc1cc2cc(c1Cl)N(C)C(=O)C[C@H](OC(C)=O)[C@]1(C)O[C@H]1[C@H](C)[C@@H]1C[C@@](O)(NC(=O)O1)[C@H](OC)/C=C/C=C(\C)C2 | 1 ×10⁻⁸ mol/L | -1 g | -0.6 g | Non-toxic | -3.7 g | 100% | Non-toxic | Non-toxic | -1.2 g | 173% | 0.5 g | 158% | Non-toxic | -0.3 g | 133% | 150% | 0.0018 ng/mL (≈ 0.00296 nM) | 183% | Active | Non-toxic | Activity [31]: -1.1 g; Activity [32]: Non-toxic; T/C [33]: 150%; Activity [34]: 0 g; Activity [35]: Non-toxic; Activity [25]: 0.3 g; T/C [36]: 110%; Activity [27]: Non-toxic; Activity [28]: Non-toxic; Activity [37]: Non-toxic; T/C [30]: 230% |
